Shown are actives, neighbours in structure and some others; about 3.8% of the full set was active somewhere.
hERG protect: hERG rescue from dofetilide block, primary screen, cell-based, CHO-hERG, FluxOR thallium flux, dofetilide IC70 | dofetilide IC70 present | 310,000 compounds, 0.51% hits | Voltage-gated inwardly rectifying potassium channel KCNH2 (Homo sapiens), Q12809 | AID 1511, 2009 | activation (rescue from dofetilide block), less the hit threshold, % at 10 µM;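 active means activation above the mean of controls blocked by dofetilide plus 5 SD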;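 further: thallium influx through hERG after potassium depolarization seen as dye fluorescence rise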
Kir21 inh: inhibitors of mouse Kir2.1 inward-rectifier potassium channel; HEK293-Kir2.1, FluxOR thallium flux fluorescence; hits give low values; Inward rectifier potassium channel 2 (Mus musculus), P35561; 310,000 compounds, 0.85% hits; AID 1672, 2009; B-score at 10 µM;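 active means fluorescence ratio B-score at or below minus 3 SD of library scores, with starting-brightness B-score within 2 SD, cut at about -4.2 in these data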;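 further: channel flux triggered by added potassium and thallium sulfate stimulus; B-score of peak minus minimum fluorescence over baseline after thallium stimulus; more negative B-score means stronger Kir2.1 block with less thallium influx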
KCNQ1 act: potentiators or activators of KCNQ1 channel, primary screen, cell-based, thallium flux, high-throughput | Potassium voltage-gated channel subfamily KQT member 1 (Homo sapiens), P51787 | CHO-K1 KCNQ1, thallium flux FluxOR fluorescence; hits give high values | B-score at 10 µM | 310,000 compounds, 0.35% hits | AID 2648, 2010;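 active means fluorescence ratio B-score, a plate-corrected score, at least three library SD, with initial intensity B-score within 5 SD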
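assay system = KCNQ1-transfected CHO-K1 cells | medium = assay buffer with matched DMSO | probe or stimulus = depolarizing K+/Tl+ stimulus, K2SO4 and Tl2SO4 each 12.5 mM in 5x stock | dosing = single dose | incubation = dye 90 min, compound 20 min, room temperature | detection = kinetic FluxOR fluorescence, 10 s baseline plus 110 s post-stimulus | evaluation = ratio B score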
KCNQ1 inh: inhibitors of human KCNQ1 channel, primary screen, cell-based, thallium flux, high-throughput; Potassium voltage-gated channel subfamily KQT member 1 (Homo sapiens), P51787; CHO-K1 KCNQ1, FluxOR thallium flux fluorescence; hits give high values; B-score at 10 µM; 310,000 compounds, 1.3% hits; AID 2642, 2010;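 active means compounds whose thallium flux B-score, printed positive for inhibition, exceeds three library SD while starting fluorescence stays within three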;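 further: channel opened by potassium depolarization with thallium stimulus after 20 min compound exposure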
KCNK3 inh: human KCNK3 channel inhibitors, primary screen, CHO cells, FluxOR thallium flux, B-score. FluxOR fluorescence; hits give low values. B-score at 10 µM. 340,000 compounds, 0.84% hits. AID 602410, 2012;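 active means B-score under library mean minus 4 SD, starting fluorescence ratio at most library mean plus 5 SD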;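 further: more negative B-score means stronger inhibition of thallium flux through KCNK3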
Target sequence (O14649 whole entry, looked up): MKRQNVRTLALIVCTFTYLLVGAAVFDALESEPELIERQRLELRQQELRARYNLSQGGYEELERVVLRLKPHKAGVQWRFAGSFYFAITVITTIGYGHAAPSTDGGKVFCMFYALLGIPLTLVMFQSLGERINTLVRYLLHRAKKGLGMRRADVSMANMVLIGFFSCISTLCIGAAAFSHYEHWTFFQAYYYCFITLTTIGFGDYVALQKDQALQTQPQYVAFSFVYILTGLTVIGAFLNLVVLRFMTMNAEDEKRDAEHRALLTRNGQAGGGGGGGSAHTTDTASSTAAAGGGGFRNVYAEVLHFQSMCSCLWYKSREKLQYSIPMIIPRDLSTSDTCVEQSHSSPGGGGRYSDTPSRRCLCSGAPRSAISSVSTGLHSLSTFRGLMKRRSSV
KCNK9 inh: KCNK9 potassium channel inhibitors, primary screen, HEK293 cells, thallium flux; 310,000 compounds, 1.2% hits; B-score at 10 µM; AID 488922, 2010; FluxOR thallium flux fluorescence; hits give low values; Potassium channel subfamily K member 9 (Homo sapiens), Q9NPC2;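 active means ratio B-score over 3 SD below the library mean, with starting fluorescence within 5 SD of its mean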;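 further: negative B-score means less thallium flux so channel inhibition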
KCNK9 inh conf: KCNK9 potassium channel inhibitors, confirmation, HEK293 cells, thallium flux, duplicate; AID 492992, 2010; FluxOR thallium flux fluorescence; 4,900 compounds, 43% hits; shares compounds with KCNK9 inh; inhibition, % at 10 µM;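 active means thallium signal inhibited by more than 5 SD of the compound-free buffer control wells, on both duplicate plates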;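 further: 0% = assay buffer control wells without compound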
Kir2-1 spec: mouse Kir2.1 channel inhibition, confirmation, selectivity assay for KCNK9 modulator project, cell-based, HEK293, thallium flux | 4,900 compounds, 4% hits | shares compounds with KCNK9 inh | inhibition, % at 10 µM | Kir2.1 cells, FluxOR thallium flux fluorescence;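 active means thallium signal drop more than 5 SD beyond the mean of the no-compound control wells, seen in both duplicate plates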;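 further: signal is fluorescence rise after thallium addition divided by baseline fluorescence; plate controls were assay buffer only for no effect and full block by chlorpromazine control for full effect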
HEK293 Tl ctr: thallium flux in non-induced HEK293 cells, confirmation, counter-screen for KCNK9 inhibitor project, cell-based, second counter screen, non-induced KCNK9-HEK293; shares compounds with KCNK9 inh; FluxOR thallium flux; inhibition, % at 10 µM; 4,900 compounds, 40% hits; AID 492997, 2010;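 active means thallium signal drop beyond 5 SD of the untreated control mean, on both duplicate plates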;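 further: plate controls were buffer only IC0 wells for no effect and SID17386958 at its maximal inhibitory level for full effect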
* = called active by the depositor; i = inactive; nt = no result shown.

SMILES	hERG protect	Kir21 inh	KCNQ1 act	KCNQ1 inh	KCNK3 inh	KCNK9 inh	KCNK9 inh conf	Kir2-1 spec	HEK293 Tl ctr
O=C(Nc1cccnc1)c1ccc2nc(-c3ccccc3)c(-c3ccccc3)nc2c1	-10	-1.1	i	i	i	-11*	42%*	i	40%*
CCN(C(=S)Nc1cccnc1)c1cccc2ccccc12	-15	-0.86	i	i	i	i	nt	nt	nt
O=C(COc1ccc2c(c1)CCC2)N1CCN(c2cccc(C(F)(F)F)c2)CC1	-4	0.6	i	i	i	i	i	i	i
O=C(CCc1nc2ccccc2s1)OCc1ccccc1	-3	-0.91	i	i	i	i	i	i	i
COc1ccc(C(=O)/C(=C/O)N=Nc2ccc(F)cc2)cc1	-12	-0.05	i	i	i	-12*	i	i	i
C=CCC1(CC=C)CCCN1C(=O)c1cc(COc2cccc(OC)c2)on1	-5	-0.57	i	i	i	i	i	i	i
COC1C=CC=C(C)C(=O)NC2=CC(=O)C(N)=C(CC(C)CC(OC)C(O)C(C)C=C(C)C1OC(N)=O)C2=O (centres undefined)	nt	nt	nt	nt	i	nt	nt	nt	nt
COC(=O)C1=C(C(=O)OC)SC(=C2C(=S)C(C)(C)N(C(=O)CC(C)C)c3ccccc32)S1	-13	-1.3	i	i	i	-11*	26%*	i	32%*
CN(C)CCN1C(=O)NC(C)(c2ccc([N+](=O)[O-])cc2)C1=O (centres undefined)	-17	0	i	i	i	i	nt	nt	nt
CCCCC(CC)COC1(c2ccccc2)OC(=O)c2ccccc21 (centres undefined)	-6	-0.12	i	i	i	-18*	76%*	i	50%*
COc1ccc([N+](=O)[O-])cc1NC1CCN(C(=O)c2cccs2)CC1	-9	-0.42	i	i	i	i	nt	nt	nt
O/N=C/c1cc(Br)ccc1OCc1cccc(F)c1	-8	-2	i	i	i	-8.9*	46%*	i	34%*
CN(Cc1ccccc1)c1ncnc2c1cnn2-c1ccccc1	-13	-1.4	i	i	i	i	nt	nt	nt
O=C(CN1CCN(Cc2cccc3ccccc23)CC1)NCCc1ccccc1	-8	-1.3	i	i	i	i	nt	nt	nt
O=c1cc(N2CCCCC2)c(-c2ccccc2)nn1Cc1ccc(Cl)cc1	-4	2.4	i	i	i	i	nt	nt	nt
CCCCC[C@H]1CN(Cc2ccccc2)C(=O)[C@@H]1CC(=O)NCc1ccc(OC)cc1	-8	0.75	i	i	i	i	i	i	28%*
COc1ccc(CC(=O)Nc2ccc(N3CCOCC3)cc2)cc1S(=O)(=O)N1CCOCC1	-15	0.53	i	i	i	i	nt	nt	nt
CCOC(=O)C(C)On1c(-c2ccccc2)nc2ccc([N+](=O)[O-])cc21 (centres undefined)	-16	-1.4	i	i	i	i	nt	nt	nt
O=C(c1ccc(Cl)cc1)C1CCCN(Cc2cccn2-c2ccccn2)C1 (centres undefined)	-20	-1.4	i	i	i	i	i	i	i
CCOc1cc(CN2CCN(c3cccc(C(F)(F)F)c3)CC2)ccc1OC	-4	2.9	i	i	i	i	i	i	i
N/C(=N\O)c1ccccc1N1CCCCC1	-15	-0.64	i	i	i	i	nt	nt	nt
O=C(Nc1cccc(Cl)c1)N(CCN1CCOCC1)Cc1cccc(Cl)c1	-17	-0.68	i	6*	-11*	-12*	54%*	i	34%*
COc1ccc(NS(=O)(=O)c2ccc3oc(SCc4ccc(F)cc4)nc3c2)cc1	-8	-0.87	i	i	i	i	i	i	i
O=C(O)C1(c2ccccc2)CCN(S(=O)(=O)c2ccc(F)c(F)c2)CC1	-2	-1.5	i	i	i	i	nt	nt	nt
CCCn1cnc2scc(-c3ccc(C)c(C)c3)c2c1=O	-8	-0.92	i	i	i	i	i	i	i
SMILES	hERG protect	Kir21 inh	KCNQ1 act	KCNQ1 inh	KCNK3 inh	KCNK9 inh	KCNK9 inh conf	Kir2-1 spec	HEK293 Tl ctr
N/C(=N\OC(=O)c1cccc2ccccc12)c1ccc(Br)cc1	-4	0.11	i	i	i	-8.3*	35%*	i	28%*
Cc1ccc(C(=O)CSc2nc(N)cc(=O)[nH]2)cc1	-9	-1.2	i	i	i	i	nt	nt	nt
CCCCC(=O)Nc1ccccc1C(=O)OCC(=O)c1ccc2c(c1)OCCO2	-9	0.3	i	i	i	-19*	78%*	i	43%*
CCOc1ncccc1C(=O)Nc1ccc(C)cn1	-11	-1.2	i	i	i	i	nt	nt	nt
Cc1ccc(OCC(=O)Nc2ccc(S(=O)(=O)N3CCCC3)cc2)cc1	-7	0.72	i	i	i	i	nt	nt	nt
COc1ccc(N2CCCC2)c(NC(=O)COc2ccccc2Cl)c1	-8	-0.2	i	i	i	i	nt	nt	nt
O=C(c1ccc(S(=O)(=O)N2CCCCCC2)cc1)N1CCN(c2ccccc2)CC1	-4	0.45	i	i	i	i	nt	nt	nt
O=C(CN1CCC(NC(=O)c2ccco2)CC1)Nc1ccccc1C(F)(F)F	-9	0.93	i	i	i	i	nt	nt	nt
COc1cccc([C@@H]2Oc3ccc(OC)cc3C(=O)[C@H]2OC(=O)N[C@H](C)C2CCCCC2)c1	-6	0.05	i	i	nt	-8.7*	49%*	i	42%*
O=C(O)CC(c1cccc2ccccc12)N1Cc2ccccc2C1=O (centres undefined)	-7	-0.88	i	i	i	i	nt	nt	nt
CCc1ccccc1NC(=O)C1CCN(c2cnccn2)CC1	-7	-1.1	i	i	i	i	nt	nt	nt
